Series [1] in a line: Cytotoxicity against mouse 3T3 cells by neutral red uptake assay. Format: cell-based. Conditions: NIH3T3 cells, read-out: TC50 (the source's name).
A further series has as its system A2780. Kind of series: Cytotoxicity against human A2780 cells assessed as reduction in cell viability after 2 days by AlamarBlue assay. It counts as ADME, cell-based. Conditions: A2780, 48 h.
Another series has as its system Plasmodium falciparum. The series is described as follows: Antiplasmodial activity against Plasmodium falciparum Dd2 assessed as reduction in parasite growth after 72 hrs by SYBR Green 1 staining based assay. The conditions noted are these: Plasmodium falciparum, Dd2, 72 h; read-out: IC50. It counts as functional, organism-based. A digest of the protocol:
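Dd2 cultures started at ring stage, 1% hematocrit and 1% parasitemia. Grown 72 h at 37 °C in 5% CO2/5% O2/90% N2 across increasing drug concentrations. Viability read by SYBR Green I DNA quantitation in lysis buffer. IC50 from nonlinear regression; mean of three independent determinations, each in triplicate, ± SEM.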

For `CCCCCCCC/C=C\c1c(C)c(/C=C\CCCCCCCC)c2[n+](c1C)CCC2` [ANIBAMINE], the CC50 in series [1] is more than 22000 nM. The half-maximal inhibitory concentration (IC50) (in general, the concentration at which inhibition is half-maximal) in the series with A2780 turned out to be 223 nM; in the series with Plasmodium falciparum it was 170 nM.

For the origin of these results see ChEMBL document CHEMBL4613213, “Anibamine and Its Analogues: Potent Antiplasmodial Agents from Aniba citrifolia” (J Nat Prod, 2020).
